Measurements taken from ChEMBL document CHEMBL3994667, “Small Molecule Lysyl Oxidase-like 2 (LOXL2) Inhibitors: The Identification of an Inhibitor Selective for LOXL2 over LOX” (ACS Med Chem Lett, 2017).
pIC50: −log10 of the molar value.

What was measured:
[1] = target: T1, Amine oxidase [flavin-containing] A (Homo sapiens, UniProt P21397); test: Inhibition of recombinant human MAO-A at 30 uM using tyramine as substrate preincubated for 2 hrs followed by substrate addition measured every 30 secs for 10 minutes by Amplex red dye based fluorescence assay
T1 sequence (P21397 whole entry): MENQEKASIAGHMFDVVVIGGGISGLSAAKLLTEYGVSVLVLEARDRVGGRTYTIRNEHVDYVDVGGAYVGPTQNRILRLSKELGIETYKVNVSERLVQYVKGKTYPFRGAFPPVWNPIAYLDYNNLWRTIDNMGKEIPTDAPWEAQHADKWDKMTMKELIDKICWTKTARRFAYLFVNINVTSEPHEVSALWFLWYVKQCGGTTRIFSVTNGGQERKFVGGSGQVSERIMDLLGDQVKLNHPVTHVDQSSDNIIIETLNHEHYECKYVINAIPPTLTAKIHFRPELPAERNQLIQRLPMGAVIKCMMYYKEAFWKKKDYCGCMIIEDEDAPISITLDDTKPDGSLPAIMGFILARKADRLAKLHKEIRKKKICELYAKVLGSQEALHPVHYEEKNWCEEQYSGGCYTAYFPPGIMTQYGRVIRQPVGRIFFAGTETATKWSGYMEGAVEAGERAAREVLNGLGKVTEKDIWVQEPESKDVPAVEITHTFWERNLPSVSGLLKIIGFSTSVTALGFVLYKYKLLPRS

[2] = target: T2, Lysyl oxidase homolog 2 (Rattus norvegicus, UniProt B5DF27); test: Inhibition of full length recombinant rat LOXL2 expressed in CHO cells assessed as reduction in H2O2 production using DAP as substrate preincubated for 2 hrs followed by substrate addition measured every 2 minutes for 50 minutes in presence of BSA by Amplex red dye based fluorescence assay
T2 sequence (B5DF27 whole entry): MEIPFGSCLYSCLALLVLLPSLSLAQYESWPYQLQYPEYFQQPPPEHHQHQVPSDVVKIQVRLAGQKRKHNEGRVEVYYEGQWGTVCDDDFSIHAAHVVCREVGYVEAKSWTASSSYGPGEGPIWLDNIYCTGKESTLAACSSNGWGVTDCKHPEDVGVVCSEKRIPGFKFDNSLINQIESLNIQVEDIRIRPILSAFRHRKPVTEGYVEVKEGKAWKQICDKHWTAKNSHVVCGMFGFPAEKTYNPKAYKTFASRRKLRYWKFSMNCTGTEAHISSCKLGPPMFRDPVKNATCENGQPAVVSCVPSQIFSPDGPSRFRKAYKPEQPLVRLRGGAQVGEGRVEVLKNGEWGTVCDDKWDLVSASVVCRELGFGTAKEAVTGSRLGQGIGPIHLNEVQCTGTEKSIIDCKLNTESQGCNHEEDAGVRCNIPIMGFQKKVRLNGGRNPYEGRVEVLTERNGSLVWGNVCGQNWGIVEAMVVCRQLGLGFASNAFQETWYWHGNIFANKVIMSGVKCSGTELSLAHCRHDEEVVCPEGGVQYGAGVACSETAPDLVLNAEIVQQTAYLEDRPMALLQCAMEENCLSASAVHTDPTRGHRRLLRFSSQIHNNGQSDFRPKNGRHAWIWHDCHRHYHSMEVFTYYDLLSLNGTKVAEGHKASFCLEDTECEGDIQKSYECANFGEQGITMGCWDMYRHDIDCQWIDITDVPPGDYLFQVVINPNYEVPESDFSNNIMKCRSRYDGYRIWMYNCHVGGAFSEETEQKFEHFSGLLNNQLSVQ
Procedure, shortened: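 Rodent LOXL2 is tested under the same conditions as the BSA-supplemented assay: conditioned media plus BSA, with DAP as substrate and Amplex Red detection of H2O2. Species are mouse and rat. IC50 is the geometric mean x/÷ geometric standard deviation from 3 determinations.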

[3] = target: Cytochrome P450 2D6 (Homo sapiens, UniProt P10635); test: Inhibition of CYP2D6 (unknown origin); assay type: ADME
[4] = target: T3, Protein-lysine 6-oxidase (Homo sapiens, UniProt P28300); test: Inhibition of full length recombinant human LOX expressed in HEK cells assessed as reduction in H2O2 production using DAP as substrate preincubated for 2 hrs followed by substrate addition measured every 2 minutes for 50 minutes in presence of BSA by Amplex red dye based fluorescence assay
T3 sequence (P28300 whole entry): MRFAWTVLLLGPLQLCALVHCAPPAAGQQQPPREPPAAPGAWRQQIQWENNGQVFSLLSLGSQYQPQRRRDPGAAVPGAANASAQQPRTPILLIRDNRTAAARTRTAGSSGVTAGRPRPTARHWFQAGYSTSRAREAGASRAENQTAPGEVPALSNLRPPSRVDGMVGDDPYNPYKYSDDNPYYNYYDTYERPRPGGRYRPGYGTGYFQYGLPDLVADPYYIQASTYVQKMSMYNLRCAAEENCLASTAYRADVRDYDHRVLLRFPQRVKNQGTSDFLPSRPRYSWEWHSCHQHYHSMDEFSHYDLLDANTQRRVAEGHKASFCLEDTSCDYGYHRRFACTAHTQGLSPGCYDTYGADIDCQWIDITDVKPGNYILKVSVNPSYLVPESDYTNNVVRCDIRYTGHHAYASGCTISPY
Procedure, shortened: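 Enzyme source: serum-free conditioned media from HEK cells stably expressing human LOX, with BSA added to give measurable activity. Activity is measured as H2O2 from oxidative deamination of 1,5-diaminopentane (DAP), read by Amplex Red. IC50 is given as geometric mean x/÷ geometric standard deviation, with N-values reported.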

Sequence of Cytochrome P450 2D6 (P10635 whole entry): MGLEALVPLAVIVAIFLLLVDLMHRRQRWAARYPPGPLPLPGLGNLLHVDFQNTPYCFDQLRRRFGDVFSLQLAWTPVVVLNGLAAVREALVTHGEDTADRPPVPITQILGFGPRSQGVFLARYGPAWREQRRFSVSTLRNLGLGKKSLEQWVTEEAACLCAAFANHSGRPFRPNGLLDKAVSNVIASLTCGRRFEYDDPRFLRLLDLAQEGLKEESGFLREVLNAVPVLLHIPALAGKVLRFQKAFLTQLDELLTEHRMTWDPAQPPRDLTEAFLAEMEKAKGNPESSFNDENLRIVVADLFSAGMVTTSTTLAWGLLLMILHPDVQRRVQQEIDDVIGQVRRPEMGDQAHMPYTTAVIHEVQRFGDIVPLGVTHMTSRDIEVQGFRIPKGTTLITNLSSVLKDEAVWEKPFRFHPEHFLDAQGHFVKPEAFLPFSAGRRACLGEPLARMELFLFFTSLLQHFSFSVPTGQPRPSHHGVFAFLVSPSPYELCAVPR

NCc1ccnc(Cl)c1
inhibition (INH) [1]: Not Active | pIC50 [2]: 6.87 | pIC50 [3]: < 4.52 | pIC50 [4]: 5.23
